# ChEMBL document CHEMBL4364279, “Design, synthesis, in-silico and biological evaluation of novel chalcone-O-carbamate derivatives as multifunctional agents for the treatment of Alzheimer's disease” (Eur J Med Chem, 2019)
# The source made the active and inactive calls. No cut-off for these calls is given here.
# How the values were obtained:
# [1] = target: T1, Amine oxidase [flavin-containing] A (Homo sapiens, UniProt P21397); assay: Inhibition of recombinant human MAO-A expressed in baculovirus infected BTI insect cells at 12.5 uM using kynuramine as substrate measured after 30 mins by fluorescence based assay relative to control; settings: 0.5 h
# T1 sequence (P21397 whole entry): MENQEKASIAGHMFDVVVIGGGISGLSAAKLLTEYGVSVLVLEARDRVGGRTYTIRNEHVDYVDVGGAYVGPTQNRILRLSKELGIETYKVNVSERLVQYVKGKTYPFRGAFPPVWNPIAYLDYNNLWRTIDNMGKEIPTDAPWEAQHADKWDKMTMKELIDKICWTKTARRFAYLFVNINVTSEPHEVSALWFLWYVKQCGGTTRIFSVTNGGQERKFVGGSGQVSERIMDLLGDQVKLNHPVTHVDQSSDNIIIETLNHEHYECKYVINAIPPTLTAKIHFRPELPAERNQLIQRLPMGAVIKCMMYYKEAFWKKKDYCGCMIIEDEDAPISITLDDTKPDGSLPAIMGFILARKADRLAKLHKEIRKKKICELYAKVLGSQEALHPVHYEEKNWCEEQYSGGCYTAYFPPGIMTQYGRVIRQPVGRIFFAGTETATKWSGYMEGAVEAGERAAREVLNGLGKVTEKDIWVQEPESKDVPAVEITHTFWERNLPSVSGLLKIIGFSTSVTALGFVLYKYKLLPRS
# [2] = Inhibition of Cu2+-induced amyloid beta (1 to 42 residues) (unknown origin) aggregation assessed as appearance of small bulk aggregates at 25 uM after 24 hrs uranyl acetate staining-based by TEM analysis
# Method in brief: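 Aβ1-42 (25 µM) and Cu2+ (25 µM) incubated with compound at 37 °C for 24 h. Aliquots applied to carbon-coated copper/rhodium grids for 2 min at room temperature, washed with water, stained with 1% w/v uranyl acetate, air-dried 15 min, then examined by field-emission TEM.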
# [3] = tested on: Mus musculus; assay: Reversal of scopolamine-induced memory cognitive memory impairment in Kunming mouse assessed as increase in spontaneous alteration behavior at 2.6 mg/kg, ig pretreated for 30 mins followed by scopolamine challenge and after 30 mins by Y-maze test; assay type: functional, organism-based
# [4] = target: T2, Amine oxidase [flavin-containing] B (Homo sapiens, UniProt P27338); assay: biochemical; assay type: cell-based
# T2 sequence (P27338 whole entry): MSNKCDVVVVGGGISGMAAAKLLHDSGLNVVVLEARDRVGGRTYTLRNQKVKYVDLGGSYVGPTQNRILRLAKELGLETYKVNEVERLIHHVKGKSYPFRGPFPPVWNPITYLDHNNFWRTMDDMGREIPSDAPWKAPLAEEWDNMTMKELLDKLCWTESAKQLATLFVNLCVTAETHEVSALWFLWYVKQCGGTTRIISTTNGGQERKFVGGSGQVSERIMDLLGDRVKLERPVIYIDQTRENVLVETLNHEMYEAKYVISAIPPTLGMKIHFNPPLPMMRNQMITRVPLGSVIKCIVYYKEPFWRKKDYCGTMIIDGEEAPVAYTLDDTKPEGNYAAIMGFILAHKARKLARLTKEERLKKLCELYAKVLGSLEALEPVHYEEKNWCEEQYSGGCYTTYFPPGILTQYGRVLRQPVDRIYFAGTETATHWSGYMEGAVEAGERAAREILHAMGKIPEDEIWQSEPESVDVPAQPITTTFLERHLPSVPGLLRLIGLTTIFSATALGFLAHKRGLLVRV
# [5] = target: Cholinesterase (Equus caballus) (UniProt P81908); assay: Reversible inhibition of equine serum BuChE assessed as enzyme activity at 0.1 times IC50 using butyrylthiocholine iodide as substrate measured at 120 mins by Ellman's method relative to control; set-up: scale not given: the % may be the effect or the level left
# Method in brief: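 Reversibility tested by recovery of equine serum BuChE activity after dilution of inhibitor, with activity monitored over time up to 240 min by the Ellman method (DTNB read at 412 nm). Activity expressed relative to untreated control. Three independent experiments.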
# Sequence of Cholinesterase (Equus caballus) (P81908 whole entry): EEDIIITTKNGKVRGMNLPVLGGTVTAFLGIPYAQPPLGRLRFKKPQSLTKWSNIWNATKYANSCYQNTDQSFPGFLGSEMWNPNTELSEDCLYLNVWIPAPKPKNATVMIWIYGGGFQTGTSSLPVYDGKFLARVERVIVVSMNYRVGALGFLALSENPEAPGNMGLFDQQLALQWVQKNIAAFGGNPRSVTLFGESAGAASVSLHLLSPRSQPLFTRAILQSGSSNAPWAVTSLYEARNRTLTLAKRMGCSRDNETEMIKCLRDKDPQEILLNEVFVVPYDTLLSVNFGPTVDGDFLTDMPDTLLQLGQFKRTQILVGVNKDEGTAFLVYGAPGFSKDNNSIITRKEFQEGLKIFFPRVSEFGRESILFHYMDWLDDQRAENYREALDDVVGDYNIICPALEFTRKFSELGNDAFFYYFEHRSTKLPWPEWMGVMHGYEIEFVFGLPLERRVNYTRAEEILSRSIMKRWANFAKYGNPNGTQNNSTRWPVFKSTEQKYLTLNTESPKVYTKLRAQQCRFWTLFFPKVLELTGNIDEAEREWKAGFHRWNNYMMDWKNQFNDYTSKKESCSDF
structure (smiles),measurement,setting,value
CCN(C)C(=O)Oc1cccc(/C=C/C(=O)c2ccccc2O)c1,inhibition at 12.5 µM,[1],16.4%
same,inhibition,[2],Active
same,Activity,[3],Active
same,IC50,[4],1.3 µM
same,Activity,[5],< 75.1%
